Data taken from the EternaBench riboswitch data.

Test system: MS2 coat protein
Experiment: apparent Kd, MS2 coat protein; higher = weaker binding; RNA-MaP array; FMN 200 µM where present
In short: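 Stalled E. coli RNA polymerase transcribed the designs on Illumina sequencing-chip clusters. SNAP-549-labelled MS2 coat protein was titrated from 0.7 or 1.5 nM, doubling to 3 µM, without and then with constant ligand, in 100 mM Tris-HCl pH 7.5, 80 mM KCl, 4 mM MgCl2, BSA, DTT, yeast tRNA and Tween-20. Per-cluster binding curves were fitted to green signal normalised to red-channel RNA signal and control-cluster median Fmax. The apparent Kd is the median of the filtered fits.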

[1] = designed as: ON switch for flavin mononucleotide, no ligand
[2] = ligand present: flavin mononucleotide, designed as: ON switch for flavin mononucleotide
[3] = designed as: OFF switch for flavin mononucleotide, no ligand
[4] = ligand present: flavin mononucleotide, designed as: OFF switch for flavin mononucleotide

Sequence | apparent Kd [1] [nM] | apparent Kd [2] [nM] | apparent Kd [3] [nM] | apparent Kd [4] [nM]
GUACAUGAGCAGAAGGGCAUUUAAUUACAUUUUUAUGUUUAUCAGAUAUGCAGGAUAUGUUAAACAUGAGGAUCACCCAUGUAC | 196 | 42.6 |  | 
UGGUCGGAGACAGGAUAUGUGACUGCAUAGUGCACAGAAGGGUCUACAUGAGGAUCACCCAUGUCACCGACCACCAAACAACAA | 626 | 55.2 |  | 
GUAGCUACAAUUAUACAUGAGGAUCACCCAUGUUACAUGGGUAAGGAUAUUGAGGUUAUUAUUGUCAAGAAGGUACUAUGCUAC | 505 | 71.6 |  | 
UGCGGAUAUCGAGGAUAUGCGACGGGUUCUCACAUGAGGAUCACCCAUGUCCGCGGGCCUCAAAAGCAGAAGGCGAGUUCGGUU | 376 | 10.6 |  | 
GGAUUACAUGAGGAUCACCCAUGUGAGGAUAUCGAUGUCCAGUAAUACGUGCGGGACUCGAGAAGGCACUUGGA |  |  | 40.1 | 200
GGGCCCGGAGGAUAUACAUGAGGAUCACCCAUGUGCCGGGCCCAACGGGCCCGGCUGUGUAGAAGGCCGGGCCC |  |  | 13.3 | 12.5
CUCAUGUGAGGAUAUUCGGGCGGGCUCGUUUGGGUUUGUUUGGAGAAGGUACAUGAGGAUCACCCAUGUGCUGG |  |  | 218 | 77.8
GCCAACUCAUGAGGAUAUGGCACCUUAUUGGUGCCAGAAGGCGUGUCUAUUGACAUGAGGAUCACCCAUGUAUUAUAGUUGGCA | 678 | 105 |  | 
UCGCUGCGAGGAUAUACAUGAGGAUCACCCAUGUACGGGUCCGGGUCUUCGUCCAUUAGUAGAAGGCGCAGUGA |  |  | 52.8 | 325
CGCGAACAGGCUAACAUGAGGAUCACCCAUGUGGACUCAUGGUAGGAUAUCGGGAAGGAGGAAACCGAGAAGGGCCGGUGAGCC | 498 | 359 |  | 
ACGACGAAAGUCGAACGAUGUAGCAGAAGGACAUGAGGAUCACCCAUGUCAGCUGUGCAAAACAUGUAGGAUAUGCUACAUCGA |  |  | 6.14 | 11.3
CGUGCGUAUGUGAGGAUAUGCUGGUCCUUGGAUCAGCAGAAGGCACAUGAGGAUCACCCAUGUGGUGUCGUACA |  |  | 273 | 20.1
GUGUACAGAGGAUAUACACGAGUAGUUACGAAAGUAACUAUACAUGAGGAUCACCCAUGUAGAAGGCUGUACAC |  |  | 19.1 | 30.5
AUAAAGUCAGGAUAUGUAAGAAUAACGAAAGUUAUAAAGAAACAGAAGGGACAUGAGGAUCACCCAUGUAAAAU |  |  | 29.6 | 30.5
CCAUGUUAGCAGGAUAUGCUAUUAAUCUUUUAUGCAGAAGGGCUUACAUGAGGAUCACCCAUGUAUUAAGUCUU |  |  | 11.3 | 19.5
UCCUUGGAAGGAUAUCGAUAGGCUUACAUGAGGAUCACCCAUGUUGGGAUGUCUUUCUGUCGAGAAGGUUCGUUUU |  |  | 19.7 | 21.4
GGAUAGGACAGAGGAUAUACGUGCUAGAGAUUCUAGCAAAAUUUCCUCACAUGAGGAUCACCCAUGUAGAAGGCUGUCCUAUCG |  |  | 15.6 | 321
GCAGCGCCUGACAUGAGGAUCACCCAUGUUAGAUUGUUAAGUCAGGAUAUAGUCUAGAAACUAGACUAGAAGGGAUAUGCUGCU | 15 | 8.03 |  | 
AGAAACUACGAGAAGGACAUGUGGUCCUUCAGUUACAUGAGGAUCACCCAUGUAGGAUAUCGUAGUUUCAGGAUCGUGAGAUCU |  |  | 32.5 | 13
CGUGAACGGACGCACUGUUUCCACAUGAGGAUCACCCAUGUGAAGGAUAUGACUGGCGCCACUUGUUAGAAGGUCACUGGGCGA |  |  | 39.8 | 71.1
GUCAUGGUAACAGGAUAUCGUUGAUAAAAGUUAUACAUGAGGAUCACCCAUGUCCGCACUAAGGGCGAGAAGGGUUAUUAUCAC | 501 | 382 |  | 
GUCAGCUCGUGAGGAUAUACAUCACUGCGAAAGCAGUGUAUUAAGAUCACAUGAGGAUCACCCAUGUAGAAGGCACGAGCUGAU |  |  | 43.7 | 626
ACACGGUAUGUAGGAUAUGCAUAGCAUUGCUAUGCAGAAGGACAUGAGGAUCACCCAUGUAUGUAUUCCAUACUAAUCCCGUGC |  |  | 6.03 | 6
AUAUGAUAGAUAGGAUAUACAGAUGAAUAAUAAGUAGAAGGAUCAAAUGGGAAUUAUACAUGAGGAUCACCCAUGUUUUUGGAU | 50.1 | 32.1 |  | 
GCACUUCGGCAGAAGGGACUAUGGGUAUGGUAGUCAGGAUAUGCAGGGUGGGCGUUUCACAUGAGGAUCACCCAUGUAGGACCA | 15.1 | 8.52 |  | 
UCACGGGACUGAGGAUAUACAUGAACUAUUUUUGUAGAAGGCAGAAUGUUAGAUUAUACACUAAACAUGAGGAUCACCCAUGUU |  |  | 19.1 | 16.1
CUCCUGUGAUUAGGAUAUGUGCGCACUGUGCUAGCAGAAGGGAUCACAUGAGGAUCACCCAUGUGAGUAGCUCACUGUAAAGGG |  |  | 111 | 107
AUUACCACGGUAAGGAUAUUGUACGCAGCAUGCGUUAAGAAGGUACAUGAGGAUCACCCAUGUCUUCCGGUAGC |  |  | 20.5 | 21.2

Sequence | apparent Kd [1] [nM] | apparent Kd [2] [nM] | apparent Kd [3] [nM] | apparent Kd [4] [nM]
CACGAGCUAGGAUAUACAUGAGGAUCACCCAUGUAAGUCAUGCGGUCACAUCUGACAGGUAGAAGGAGCGCGUC |  |  | 39.3 | 126
AUACUUAAUGAAGGAUAUCUUAGCAUAAACCUGAGAGAAGGUCAUUAUUACAUGAGGAUCACCCAUGUUGUAGUUAAUGGGUAA |  |  | 199 | 254
AGAGAGAGCACAGGAUAUCCGCACACAUGCAGCGGAGAAGGGUGACCUUUUUGCACAUGAGGAUCACCCAUGUCCAGCACCACG | 25.7 | 13.3 |  | 
AAUUAUUGAUGAGGAUAUUGUGGUGAAACACGACAAGAAGGCAUUAUUCACAUGAGGAUCACCCAUGUGAGCCUGAUGCAUAUA |  |  | 14.5 | 13.9
UAUGACAUGAGGAUCACCCAUGUCAGCGAGAAAUGAGAGUCACAGGAUAUGUUUUCGGCCGGCAGACAGAAGGGUGACCCUGAG | 10.9 | 7.02 |  | 
GCCAUCGCAUGAGGAUAUGCUCCGGUUUCCGGAGCAGAAGGCAUGUGAUAACACAUGAGGAUCACCCAUGUAGUUAAGAUGGCA | 5.51 | 4.62 |  | 
UCCUCACAUGAGGAUCACCCAUGUCAGGAUAUACCCAAAGCUGCGAAAAUAUCCAGCUGUAGAAGGGACAGGCU |  |  | 18.3 | 20.1
GGAUAGGACAGAGGAUAUACGUGCUAGAGAUACUAGCAAAAUUUCCUCACAUGAGGAUCACCCAUGUAGAAGGAUGUCCUAUCG |  |  | 5.3 | 7.61
CGGAGACAUGAGGAUCACCCAUGUCGUCGUCACAGAGGAUAUGGGAGCGUCAGGGACGCAUCAGAAGGCUGAAAGC | 32.5 | 19.1 |  | 
GCAGCUCCUGACAUGAGGAUCACCCAUGUUCAAUUGUUGAGUCAGGAUAUAGUCUAGAAACUAGACUAGAAGGGAUAUGCUGCU | 12.3 | 10.8 |  | 
AUAGCUCCCUAGAAGGGCCAACCAGUAUUCCAUCAGGUAUUUGCGGUAGGUAGGAUAUGGGACAUGAGGAUCACCCAUGUGUAG | 35.8 | 25.8 |  | 
AAGCUGACAAUAAAUAACUCAAAUACAUGAGGAUCACCCAUGUAGGAUAUGCAGUGGAAUACACUGCAGAAGGACAUAGUCAGC |  |  | 13.6 | 21.9
GUCAGCUCGUGAGGAUAUACAACACUGCUUCGGCAUUGUAUUAAGAUCACAUGAGGAUCACCCAUGUAGAAGGCACGAGCUGAU |  |  | 9.1 | 109
UGGGUUGUUGAGGAUAUCCCGACCGUCUGGUCGGGAGAAGGCAAUACAUGAGGAUCACCCAUGUCACACUUUUC |  |  | 32.2 | 66.5
AAUUAUUUUUGAGGAUAUGGUGGUGAAACACCACCAGAAGGCGAAAUAAACAUGAGGAUCACCCAUGUGAGCCUGAUGCUUAUG |  |  | 21.1 | 55.8
CGUUUAUUUAUGGGUUUAUAUUAUGAGGAUAUCAAUAUUUUAUACAUGAGGAUCACCCAUGUUACUGAGAAGGCAUAAUUAACG | 10.9 | 6.44 |  | 
UUCAGACAUGAGGAUCACCCAUGUGAGGAUAUGAUGCGAUCGUCGAAAGACGAUAGCAUCAGAAGGUACAAAUG |  |  | 63 | 66.6
CUCAAGUCAGGAUAUCCAGCUGUGUUCCGGGACUCGUAGUUGGAGAAGGGACAUGAGGAUCACCCAUGUCAGCC |  |  | 32.3 | 67.8
GCUGACGAUGUAGGAUAUCUCGACGAUAAGUCGAGAGAAGGACAUGAGGAUCACCCAUGUACUCAAACGUCAGCGAGGAAACUC |  |  | 18.7 | 27.6
UUAUUAAGUGUGAGGAUAUGCUGGUCCUUGGAUCAGCAGAAGGCACAUGAGGAUCACCCAUGUACUUUAUUUUA |  |  | 15.4 | 62.2
UAAUAAUAAUAAUAAUGGACGAUACAUGAGGAUCACCCAUGUAAGGAUAUGCAGUGGAAUACACUGCAGAAGGUACAUACGUCC |  |  | 15.7 | 23
CUGUACAUAGGAUAUAGUUGUUUUUACAUGAGGAUCACCCAUGUUACUCCUCUCUCUCUUCUAGAAGGAUGUUUUU |  |  | 79.8 | 58.4
UUUUAACAUGAGGAUCACCCAUGUGAGGAUAUCGAAAUUUAUAUUUAUAUUAAUAUUACGAGAAGGCACAUUUU |  |  | 85.5 | 118
AAAGGUGCAGGAUAUGCGUGGAAAAAGUGUAUUCAAAAAAAACAUGAGGAUCACCCAUGUAGAAGGGUACCAAA |  |  | 65.9 | 180
GAGUACAUCGGAGGAUAUCAUGUAAAUACAUGAGGAUCACCCAUGUCGAUGGAGACAUCGGAGAUUGAGAAGGCCGAUGUACCG | 180 | 8.63 |  | 
AAAACAUGAGGAUCACCCAUGUAAAGAUCACUUAAUAGUUGUGAGGAUAUACGAUUUUAAAGCUAGUAGAAGGCACUGGGUACA | 28.1 | 36.1 |  | 
GAAUGUCGGGUAGGAUAUGACGUGCCACGGAGGUCAGAAGGGCCGCGACAUGAGGAUCACCCAUGUACUGUAUUCCUUUUUCAA |  |  | 24.3 | 67.4
